Measurements: ChEMBL document CHEMBL4342473, “Lead Optimization of Benzoxazolone Carboxamides as Orally Bioavailable and CNS Penetrant Acid Ceramidase Inhibitors” (J Med Chem, 2020)

What was measured:
[1] = molecular target: T1, Acid ceramidase (Homo sapiens) (UniProt Q13510); assay: Inhibition of acid ceramidase in human SH-SY5Y cells using N-lauroyl ceramide as substrate measured after 3 hrs by LC/MS analysis; type: cell-based
T1 sequence (whole entry): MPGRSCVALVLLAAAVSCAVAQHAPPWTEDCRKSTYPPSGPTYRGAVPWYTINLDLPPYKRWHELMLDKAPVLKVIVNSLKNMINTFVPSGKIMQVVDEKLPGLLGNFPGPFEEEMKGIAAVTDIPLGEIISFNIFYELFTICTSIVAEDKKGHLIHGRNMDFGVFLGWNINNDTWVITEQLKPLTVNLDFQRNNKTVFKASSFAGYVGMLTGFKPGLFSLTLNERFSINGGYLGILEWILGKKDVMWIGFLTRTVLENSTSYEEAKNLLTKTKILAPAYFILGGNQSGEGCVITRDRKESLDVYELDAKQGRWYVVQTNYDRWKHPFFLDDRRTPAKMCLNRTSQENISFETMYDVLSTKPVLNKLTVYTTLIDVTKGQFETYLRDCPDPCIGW
Procedure, shortened: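 SH-SY5Y neuroblastoma cells exposed 3 h to 1, 2.5, 5 and 10 μM; AC activity by LC/MS-based assay; ceramide species, sphingosine, SM and HexCer (d18:1/16:0) quantified by LC/MS; means ± S.E.M. of at least six determinations, experiment repeated twice.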

[2] = tested on: Mus musculus; assay: Neuroprotective activity in ip dosed Twitcher mouse model of Krabbe's disease assessed as reduction in GalSph (d18:1) level in brain administered once daily for 20 days measured 1 hr post-last dose by MS analysis; type: functional, organism-based
Procedure, shortened: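 Twitcher mice dosed i.p. at 30 or 90 mg kg–1 once daily for 20 days from postnatal day 10; sacrificed 1 h after last dose; brain GalSph (d18:1) measured; N = 3 males + 3 females per group.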

[3] = Unbound drug level in brain of C57BL/6J/129SvEV mouse model of Gaucher's disease at 30 mg/kg, ip administered once daily for 14 days measured 1 hr post-last dose; type: ADME, organism-based; conditions: in vivo
Procedure, shortened: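 4L;C* mice dosed i.p. once daily for 14 days, killed 1 h after last dose (day 14); plasma and brain drug levels measured; unbound concentrations from plasma and brain unbound fractions (mean of two technical replicates); N = 4–8, mixed sexes.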

## CC(C)CNC(=O)n1c(=O)oc2cc(C3CCN(C)CC3)ccc21
[1]
  inhibition: Dose-dependent effect
[2]
  Activity: Dose-dependent effect
[3]
  Drug uptake(free): 0.77 µM
